The values that follow come from ChEMBL document CHEMBL1649477, “Trypanothione reductase high-throughput screening campaign identifies novel classes of inhibitors with antiparasitic activity” (Antimicrob Agents Chemother, 2009).

Molecules are shown by their SMILES. Values joined by “and” are separate entries in the source; they are usually repeats but may differ in a detail not shown here. Equal values may be shown once.

T1 sequence (P28593 whole entry): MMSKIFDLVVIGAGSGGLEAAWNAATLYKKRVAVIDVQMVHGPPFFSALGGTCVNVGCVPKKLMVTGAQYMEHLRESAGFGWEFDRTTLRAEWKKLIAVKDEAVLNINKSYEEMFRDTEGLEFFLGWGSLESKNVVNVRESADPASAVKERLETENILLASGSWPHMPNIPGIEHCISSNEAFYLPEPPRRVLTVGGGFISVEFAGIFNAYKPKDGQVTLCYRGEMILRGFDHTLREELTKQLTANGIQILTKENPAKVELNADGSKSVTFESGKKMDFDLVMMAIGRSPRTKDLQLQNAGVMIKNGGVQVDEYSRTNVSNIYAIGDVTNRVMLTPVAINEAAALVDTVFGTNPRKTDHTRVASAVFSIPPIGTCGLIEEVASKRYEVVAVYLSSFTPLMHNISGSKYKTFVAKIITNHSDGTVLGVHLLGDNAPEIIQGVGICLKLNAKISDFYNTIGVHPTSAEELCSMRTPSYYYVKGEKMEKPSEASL

System in the first data set: not listed separately
Briefly: Solubility of the compound at pH 2. Format: physicochemical. Particulars: buffer.
The term solubility denotes the dissolved amount per volume that the medium holds. A low value points to little dissolved substance. In turn, `CCc1ccc2c(C)nc(NC3=NC(C)(C)C=C(C)N3)nc2c1` registered a solubility of over 100 µM.

`CN1C2CCC1CC(=NOC(c1ccccc1)c1ccc(Cl)cc1)C2` (configuration not stated) came in with a solubility of over 100 µM.

Regarding `CCc1ccc2c(C)nc(NC3=NC(C)(C)CC(C)=N3)nc2c1`, the solubility is over 100 µM.

System in the next data set: not listed separately
Kind of data set: Solubility of the compound at pH 6.5. The class given is physicochemical. Particulars: buffer.
Consider `CCc1ccc2c(C)nc(NC3=NC(C)(C)C=C(C)N3)nc2c1`, for which the solubility was over 100 µM.

Molecule `CN1C2CCC1CC(=NOC(c1ccccc1)c1ccc(Cl)cc1)C2` (configuration not stated) came in with a solubility of over 100 µM.

For `CCc1ccc2c(C)nc(NC3=NC(C)(C)CC(C)=N3)nc2c1`, the solubility was over 100 µM.

For another data set, the system named is Leishmania donovani. Briefly: Antiprotozoal activity against Leishmania donovani MHOM/ET/67/L82 amastigotes. The class given is functional, organism-based.
Conditions: not given
Usually IC50 stands for the concentration needed to halve the response being measured. Take `CN1C2CCC1CC(=NOC(c1ccccc1)c1ccc(Cl)cc1)C2` (configuration not stated): the IC50 is over 30 µM.

`S=C(Nc1cccnc1)NC1CCN(Cc2ccccc2)CC1` gave an IC50 of over 30 µM.

Take `CN1/C(=C/C=C2\C=Nc3ccccc32)C=Cc2ccccc21`: the IC50 stood at 3 µM.

`Cc1cc(C)c2c(C)nc(Nc3nc(C)cc(C)n3)nc2c1` gave an IC50 of 32 µM.

`N=c1n(CCOc2ccccc2)c2ccccc2n1CCN1CCCCC1` had a half-inhibitory concentration (IC50) of over 30 µM.

As for `CC1=CC(C)(C)N=C(Nc2nc(C)c3cc(C)cc(C)c3n2)N1`, the IC50 came out at 14 µM.

The molecule `COc1nncc(-c2cnnc(SC)n2)n1` came in with an IC50 of 8 µM.

`Cc1nc(NC(=N)N)nc2ccccc12` returned an IC50 of over 64 µM.

Another data set has as its target T1, Trypanothione reductase (Trypanosoma cruzi, UniProt P28593). Kind of data set: Inhibition of Trypanosoma cruzi X10/1 trypanothione reductase assessed as inhibition of thionitrobenzoate formation by microplate reader analysis.
Conditions: not given
The gist of the method:
(§1)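 Recombinant T. cruzi TR (Silvio X10/1) coupled to DTNB-driven trypanothione regeneration. Enzyme (20 mU/ml), 12 μM T[S]2 and 200 μM DTNB in pH 7.5 HEPES/EDTA/BSA/Tween 20 buffer are preincubated ≥15 min at room temperature with compound. The reaction is started with 300 μM NADPH. Final conditions are 6 μM T[S]2, 100 μM DTNB and 150 μM NADPH. TNB absorbance at 410 nm is read for 12.5 min. Titrations are run in triplicate.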
For the molecule `CN1C2CCC1CC(=NOC(c1ccccc1)c1ccc(Cl)cc1)C2` (configuration not stated), the IC50 came to 33 µM.

With `CSc1nncc(-c2ccccc2)n1`, the IC50 was over 100 µM.

For the molecule `S=C(Nc1cccnc1)NC1CCN(Cc2ccccc2)CC1`, the IC50 was determined as 2 µM.

For the molecule `CN1/C(=C/C=C2\C=Nc3ccccc32)C=Cc2ccccc21`, the IC50 was 23 µM.

On to `CSc1nncc(-c2cnc(SC)c3c2CCCC3)n1`, for which the IC50 is over 100 µM.

In the case of `CCc1ccc2c(C)nc(NC3=NC(C)(C)CC(C)=N3)nc2c1`, the 50% inhibitory concentration (IC50) was determined as 32 µM.

As to `CCOc1ccc2c(C)nc(NC3=NC(C)(C)CC(C)=N3)nc2c1`, the IC50 amounted to 28 µM.

With `Cc1cc(C)c2nc(Nc3nc(C)c(C)c(O)n3)nc(C)c2c1`, the half-inhibitory concentration (IC50) was over 100 µM.

For `Cc1cc(C)c2c(C)nc(Nc3nc(C)cc(C)n3)nc2c1`, the IC50 is over 100 µM.

Turning to `Cc1ccc2nc(Nc3nc(C)cc(C)n3)nc(C)c2c1`, the IC50 is over 100 µM.

`Cc1cc(C)c2nc(NC(=N)N)nc(C)c2c1`: the IC50 was over 100 µM.

`N=c1n(CCOc2ccccc2)c2ccccc2n1CCN1CCCCC1`: the IC50 was 9 µM.

Take `CC1=CC(C)(C)N=C(Nc2nc(C)c3cc(C)cc(C)c3n2)N1`: the IC50 worked out at 17 µM.

As for `COc1nncc(-c2cnnc(SC)n2)n1`, the IC50 was 27 µM.

Turning to `Cc1nc(NC(=N)N)nc2ccccc12`, the IC50 is over 100 µM.

System in another data set: not listed separately
Kind of data set: Distribution coefficient, log D of the compound at pH 7.4. The class given is physicochemical. Particulars: octanol/water.
The logD is the decadic logarithm of the distribution of all forms, ionised or not, between an organic phase and buffer at a given pH. Lower therefore signals a more hydrophilic compound. In the case of `CCc1ccc2c(C)nc(NC3=NC(C)(C)C=C(C)N3)nc2c1`, the logD was found to be 0.7.

On to `CN1C2CCC1CC(=NOC(c1ccccc1)c1ccc(Cl)cc1)C2` (configuration not stated), for which the logD was 2.9.

The molecule `CCc1ccc2c(C)nc(NC3=NC(C)(C)CC(C)=N3)nc2c1` showed a logD of 3.6.

The subject of another data set is Trypanosoma brucei rhodesiense. Briefly: Antitrypanosomal activity against Trypanosoma brucei rhodesiense STIB900 bloodstream forms. Format: functional, organism-based.
Conditions: not given
In turn, `CN1C2CCC1CC(=NOC(c1ccccc1)c1ccc(Cl)cc1)C2` (configuration not stated) returned an IC50 of 3 µM.

On to `S=C(Nc1cccnc1)NC1CCN(Cc2ccccc2)CC1`, for which the IC50 amounted to 15 µM.

In the case of `CN1/C(=C/C=C2\C=Nc3ccccc32)C=Cc2ccccc21`, the midpoint of inhibition, the IC50, lay at 0.1 µM.

Take `Cc1cc(C)c2c(C)nc(Nc3nc(C)cc(C)n3)nc2c1`: 27 µM corresponded to half-maximal inhibition (IC50).

`N=c1n(CCOc2ccccc2)c2ccccc2n1CCN1CCCCC1`: the midpoint of inhibition, the IC50, lay at 0.6 µM.

`CC1=CC(C)(C)N=C(Nc2nc(C)c3cc(C)cc(C)c3n2)N1` had an IC50 of 1 µM.

With `COc1nncc(-c2cnnc(SC)n2)n1`, the midpoint of inhibition, the IC50, lay at 5 µM.

`Cc1nc(NC(=N)N)nc2ccccc12` had an IC50 of 39 µM.

As for `Nc1nc(N)nc(Nc2ccc([As]3SCC(CO)S3)cc2)n1` (configuration not stated) [MELARSOPROL], the IC50 was determined as 0.017 µM.

The next data set deals with Trypanosoma cruzi. Briefly: Antiprotozoal activity against Trypanosoma cruzi Tulahuen C2C4 amastigotes. Format: functional, organism-based.
Conditions: not given
For the molecule `CN1C2CCC1CC(=NOC(c1ccccc1)c1ccc(Cl)cc1)C2` (configuration not stated), the IC50 came out at 0.1 µM.

With `S=C(Nc1cccnc1)NC1CCN(Cc2ccccc2)CC1`, the IC50 was over 30 µM.

With `CN1/C(=C/C=C2\C=Nc3ccccc32)C=Cc2ccccc21`, inhibition was half-maximal at 6 µM (IC50).

In turn, `Cc1cc(C)c2c(C)nc(Nc3nc(C)cc(C)n3)nc2c1` gave an IC50 of 8 µM.

In the case of `N=c1n(CCOc2ccccc2)c2ccccc2n1CCN1CCCCC1`, the midpoint of inhibition, the IC50, lay at 19 µM.

`CC1=CC(C)(C)N=C(Nc2nc(C)c3cc(C)cc(C)c3n2)N1` had an IC50 of 6 µM.

`COc1nncc(-c2cnnc(SC)n2)n1` yielded an IC50 of 15 µM.

Molecule `Cc1nc(NC(=N)N)nc2ccccc12` returned an IC50 of 38 µM.

System in another data set: not listed separately
Briefly: Cytotoxicity against rat L6 cells. The class given is cell-based.
Conditions: not given
As usually defined, the CC50 is the concentration that lowers cell viability or growth by half. A lower CC50 goes with harm at low concentration. In turn, `CN1C2CCC1CC(=NOC(c1ccccc1)c1ccc(Cl)cc1)C2` (configuration not stated) gave a CC50 of 35 µM.

`S=C(Nc1cccnc1)NC1CCN(Cc2ccccc2)CC1` returned a CC50 of 90 µM.

`CN1/C(=C/C=C2\C=Nc3ccccc32)C=Cc2ccccc21` came in with a CC50 of 14 µM.

Molecule `Cc1cc(C)c2c(C)nc(Nc3nc(C)cc(C)n3)nc2c1` showed a CC50 of 11 µM.

For `CC1=CC(C)(C)N=C(Nc2nc(C)c3cc(C)cc(C)c3n2)N1`, half-maximal cytotoxicity (CC50) was put at 10 µM.

`COc1nncc(-c2cnnc(SC)n2)n1`: the CC50 turned out to be 30 µM.

Molecule `Cc1nc(NC(=N)N)nc2ccccc12` showed a CC50 of over 64 µM.

The subject of a further data set is Plasmodium falciparum. Briefly: Antiplasmodial activity against Plasmodium falciparum 3D7 erythrocytic stage. The class given is functional, organism-based.
Conditions: not given
In turn, `CN1C2CCC1CC(=NOC(c1ccccc1)c1ccc(Cl)cc1)C2` (configuration not stated) came in with an IC50 of 8 µM.

Molecule `S=C(Nc1cccnc1)NC1CCN(Cc2ccccc2)CC1` returned a half-maximal inhibitory concentration (IC50) of 8.6 µM.

In turn, `CN1/C(=C/C=C2\C=Nc3ccccc32)C=Cc2ccccc21` displayed an IC50 of 0.2 µM.

For the molecule `Cc1cc(C)c2c(C)nc(Nc3nc(C)cc(C)n3)nc2c1`, the IC50 came out at 4 µM.

`N=c1n(CCOc2ccccc2)c2ccccc2n1CCN1CCCCC1` gave an IC50 of 2 µM.

`CC1=CC(C)(C)N=C(Nc2nc(C)c3cc(C)cc(C)c3n2)N1`: the IC50 amounted to 2 µM.

As for `COc1nncc(-c2cnnc(SC)n2)n1`, the IC50 stood at 0.2 µM.

Turning to `Cc1nc(NC(=N)N)nc2ccccc12`, it took 42 µM to reach half-maximal inhibition (IC50).

Another data set has as its target Glutathione reductase (Homo sapiens). Kind of data set: Inhibition of human glutathione reductase.
Conditions: not given
In the case of `N=c1n(CCOc2ccccc2)c2ccccc2n1CCN1CCCCC1`, the IC50 is over 100 µM.

The next data set addresses T1, Trypanothione reductase. Briefly: Inhibition of Trypanosoma cruzi trypanothione reductase assessed as inhibition of thionitrobenzoate formation by microplate reader analysis.
Conditions: not given
The gist of the method: as §1
As to `S=C(Nc1ccccc1)NC1CCN(Cc2ccccc2)CC1`, the IC50 stood at 33 µM.

In the case of `S=C(Nc1cccnc1)NC1CCN(Cc2ccccc2)CC1`, the IC50 is 1 µM and 3 µM.

For `CCCNC(=S)NC1CCN(Cc2ccccc2)CC1`, the half-maximal inhibitory concentration (IC50) is over 100 µM.

With `O=C(Nc1cccnc1)NC1CCN(Cc2ccccc2)CC1`, the IC50 is over 100 µM.

On to `CCN1CCC(NC(=S)Nc2cccnc2)CC1`, for which the IC50 was over 100 µM.

System in the next data set: not listed separately
Kind of data set: Cytotoxicity against human HT-29 cells. The class given is cell-based.
Conditions: not given
Turning to `N=c1n(CCOc2ccccc2)c2ccccc2n1CCN1CCCCC1`, it took 42 µM to reach half-maximal cytotoxicity (CC50).

System in the next data set: not listed separately
Briefly: Dissociation constant, pKa of the compound. The class given is physicochemical.
Conditions: not given
The pKa is the negative logarithm of the acid dissociation constant. Regarding `CCc1ccc2c(C)nc(NC3=NC(C)(C)C=C(C)N3)nc2c1`, the pKa amounted to 2.4.

`CN1C2CCC1CC(=NOC(c1ccccc1)c1ccc(Cl)cc1)C2` (configuration not stated) returned a pKa of 8.34.

`CCc1ccc2c(C)nc(NC3=NC(C)(C)CC(C)=N3)nc2c1` displayed a pKa of 2.

The test system of another data set is Liver microsomes. Briefly: Intrinsic clearance in human liver microsomes assessed per mg of protein by liquid chromatography-mass spectrometry. The class given is ADME, Microsome.
Conditions: not given
The method in brief: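 Compound is incubated with human liver microsomes and NADPH, and parent loss is followed by LC-MS. Concentration versus time is fitted to exponential decay to give the first-order depletion rate constant. In vitro CLint and predicted hepatic extraction ratio are calculated from that constant.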
A general note: Microsomes from liver hold many membrane-bound enzymes, among them those of drug oxidation.
`CCc1ccc2c(C)nc(NC3=NC(C)(C)C=C(C)N3)nc2c1`: the CL was determined as 90 µL/min/mg.

On to `CN1C2CCC1CC(=NOC(c1ccccc1)c1ccc(Cl)cc1)C2` (configuration not stated), for which the CL stood at 31 µL/min/mg.

On to `CCc1ccc2c(C)nc(NC3=NC(C)(C)CC(C)=N3)nc2c1`, for which the CL stood at 90 µL/min/mg.
